Data on 15 compounds can be found in ChEMBL document CHEMBL1122698, “Selective delivery of cytotoxic compounds to cells by the LDL pathway” (1984).

Assay type in all cases: functional
The species entered for assay [1] is Homo sapiens. Nature of the assay: The compound was tested for the toxicity of normal +r-LDL, measured by its ability to inhibit the growth of normal human fibroblasts or chinese hamster ovary (CHO) cells, at concentration 20 ug/mL. The method in brief:
(§1)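 Normal human fibroblasts were seeded at 20 000/well and held 4 h before addition of compound-reconstituted LDL (r-LDL) or methylated r-LDL. Comparison cells with few LDL receptors were receptor-negative homozygous FH fibroblasts or V-79 CHO cells. Doses are given as LDL protein concentration. On day 3 the cells were PBS-washed, fixed with 15% formalin for 15 min and stained with crystal violet. Growth was scored visually from 0 to 6, with untreated controls at 6.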

Assay [2] is described as follows: The compound was tested for the toxicity of mutant+r-LDL, measured by its ability to inhibit the growth of normal human fibroblasts or chinese hamster ovary (CHO) cells, at concentration 20 ug/mL. The method, boiled down: as §1
Assay [3] is filed under the species Homo sapiens. Kind of assay: The compound was tested for the toxicity of +Me-r-LDL,measured by its ability to inhibit the growth of normal human fibroblasts or chinese hamster ovary (CHO) cells, at concentration 80 ug/mL. The method, boiled down: (§2)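 SV-40-transformed human fibroblasts (SV-589) were seeded at 20 000/well and left 4 h. They were then exposed to compound-reconstituted LDL or reconstituted methylated LDL (Me-r-LDL, not recognised by LDL receptors). Doses are given as LDL protein concentration. On day 3 the wells were PBS-washed to remove dead cells, and adherent cells were fixed with 15% formalin for 15 min and stained with crystal violet. Growth was scored visually, with untreated controls scored 4.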

Assay [4] is filed under the species Homo sapiens. Nature of the assay: The compound was tested for the toxicity of +r-LDL,measured by its ability to inhibit the growth of normal human fibroblasts or chinese hamster ovary (CHO) cells, at concentration 80 ug/mL. The method, boiled down: as §2
For assay [5], the species on record is Homo sapiens. Kind of assay: (§3) The compound was tested for the toxicity of normal +r-LDL, measured by its ability to inhibit the growth of normal human fibroblasts or chinese hamster ovary (CHO) cells, at concentration 10 ug/mL. The method, boiled down: (§4)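 Compound reconstituted into LDL (r-LDL) and added to cells; concentration given as LDL protein, roughly equal to compound concentration. Cells plated 20 000/well, left 4 h, then r-LDL added. On day 3, wells washed with PBS to remove dead cells; adherent cells fixed in 15% formalin 15 min, crystal violet stained, scored visually on a 0–6 growth scale (untreated control = 6).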

Assay [6] can be described thus: The compound was tested for the toxicity of mutant+r-LDL, measured by its ability to inhibit the growth of normal human fibroblasts or chinese hamster ovary (CHO) cells, at concentration 10 ug/mL. The method, boiled down:
as §4

For assay [7], the species on record is Homo sapiens. Kind of assay: The compound was tested for the toxicity of normal+r-LDL, measured by its ability to inhibit the growth of normal human fibroblasts or chinese hamster ovary (CHO) cells, at concentration 10 ug/mL. The method, boiled down: as §1
Assay [8] is filed under the species Homo sapiens. Nature of the assay: The compound was tested for the toxicity of normal+r-LDL, measured by its ability to inhibit the growth of normal human fibroblasts or chinese hamster ovary (CHO) cells, at concentration 2 ug/mL. The method in brief: as §1
Assay [9] is described as follows: The compound was tested for the toxicity of mutant+r-LDL, measured by its ability to inhibit the growth of normal human fibroblasts or chinese hamster ovary (CHO) cells, at concentration 2 ug/mL. The method, boiled down: as §1
The species named for assay [10] is Homo sapiens. Kind of assay: The compound was tested for the toxicity of normal +r-LDL, measured by its ability to inhibit the growth of normal human fibroblasts or chinese hamster ovary (CHO) cells, at concentration 0.5 ug/mL. The method in brief: as §4
Assay [11] is described as follows: The compound was tested for the toxicity of mutant+r-LDL, measured by its ability to inhibit the growth of normal human fibroblasts or chinese hamster ovary (CHO) cells, at concentration 0.5 ug/mL. The method, boiled down: as §4
The species named for assay [12] is Homo sapiens. The description is as §3. The method in brief: as §1
This is another data set of the same source.

The species named for assay [13] is Homo sapiens. Kind of assay: The compound was tested for the toxicity of normal +r-LDL, measured by its ability to inhibit the growth of normal human fibroblasts or chinese hamster ovary (CHO) cells, at concentration 80 ug/mL. The method, boiled down:
as §1

With `CC(C)CCCC(C)C1CCC2C3CC=C4CC(OC(=O)Cc5ccc(N(CCCl)CCCl)cc5)CCC4(C)C3CCC12C` (stereo not drawn), the Growth of cells (in the assay listed under Homo sapiens [1]; in [2]) was 6 each time.
As for `CCCCCCCC/C=C\CCCCCCCCC(=O)O[C@H]1CC[C@@]2(C)C(=CC[C@H]3[C@@H]4CC[C@H](C(C)CCCOC(=O)CCCc5ccc(N(CCCl)CCCl)cc5)C4CC[C@@H]32)C1` (stereo partly drawn), the Growth of cells in the assay listed under Homo sapiens [3] and in the assay listed under Homo sapiens [4] was 4 each time.
`CCCCCCCC/C=C\CCCCCCCCC(=O)O[C@H]1CC[C@@]2(C)C(=CC[C@H]3[C@@H]4CC[C@H](C(C)COC(=O)NCCCCCCCCCCCC)C4CC[C@@H]32)C1` (stereo partly drawn): the Growth of cells (in the assay filed under Homo sapiens [5]; in [6]) was 6 each time.
For `CCCCCCCC/C=C\CCCCCCCCNC(=O)C(C)[C@H]1CC[C@@H]2C1CC[C@H]1[C@H]2CC=C2C[C@@H](OC(=O)CCCCCCCC/C=C\CCCCCCCC)CC[C@@]21C` (stereo partly drawn), the Growth of cells (in the assay filed under Homo sapiens [1]; in assay [2]) was 6 in each case.
`CCCCCCCC/C=C\CCCCCCCCOC(=O)N(CCCl)CCCl`: the Growth of cells in the assay filed under Homo sapiens [7] was 0; in the assay listed under Homo sapiens [8], 2; in assay [6], 0; in assay [9], 5.
Take `CC1=C(/C=C/C(C)=C/C=C/C(C)=C\CN2CCOCC2)C(C)(C)CCC1`: the Growth of cells (in the assay filed under Homo sapiens [10]; in assay [11]) was 0 throughout.
In the case of `CCCCCCCC/C=C\CCCCCCCCC(=O)O[C@H]1CC[C@@]2(C)C(=CC[C@H]3[C@@H]4CC[C@H](C(C)COC(=O)N5CCOC(CCCCCCCCCCCC)C5)C4CC[C@@H]32)C1` (stereo partly drawn), the Growth of cells (in the assay listed under Homo sapiens [5]; in assay [6]) was 6 each time.
Take `CCCCCCCC/C=C\CCCCCCCCOC(=O)N(CCCCCCCCCCCC)CC(F)(F)F`: the Growth of cells (in the assay filed under Homo sapiens [12]; in assay [6]) was 6 in each case.
Consider `CCCCCCCC/C=C\CCCCCCCCOC(=O)N1CCOC(CCCCCCCCCCCC)C1` (stereo not drawn), for which the Growth of cells (in the assay filed under Homo sapiens [5]; in [6]) was 6 throughout.
As for `CCCCCCCC/C=C\CCCCCCCCN1CC(C)OC(C)C1` (stereo not drawn), the Growth of cells (in the assay filed under Homo sapiens [10]; in assay [11]) was 0 throughout.
In the case of `CCCCCCCC/C=C\CCCCCCCCC(=O)O[C@H]1CC[C@@]2(C)C(=CC[C@H]3[C@@H]4CC[C@H](C(C)COC(=O)N(CCCl)CCCl)C4CC[C@@H]32)C1` (stereo partly drawn), the Growth of cells in the assay listed under Homo sapiens [12] is recorded as 0; in assay [6] it was 6.
As to `CCCCCCCC/C=C\CCCCCCCCN1CCOCC1`, the Growth of cells is 0 in the assay listed under Homo sapiens [10] and 1 in [11].
As to `CCCCCCCC/C=C\CCCCCCCCC(=O)O[C@H]1CC[C@@]2(C)C(=CC[C@H]3[C@@H]4CC[C@H](C(C)C(=O)N5CCOC(CCCCCCCCCCCC)C5)C4CC[C@@H]32)C1` (stereo partly drawn), the Growth of cells (in the assay listed under Homo sapiens [10]; in [11]) was 6 each time.
In the case of `CCCCCCCC/C=C\CCCCCCCCC(=O)O[C@H]1CC[C@@]2(C)C(=CC[C@H]3[C@@H]4CC[C@H](C(C)COC(=O)CCCc5ccc(N(CCCl)CCCl)cc5)C4CC[C@@H]32)C1` (stereo partly drawn), the Growth of cells is reported as 4 in the assay filed under Homo sapiens [3], 4 in the assay listed under Homo sapiens [4] and 6 in the assay listed under Homo sapiens [13].
Turning to `CCCCCCCC/C=C\CCCCCCCCOC(=O)N(CCCCCCCCCCCC)CC(F)F`, the Growth of cells (in the assay listed under Homo sapiens [5]; in assay [6]) was 6 throughout.
